Experimental data: EPA's CvTdb concentration-time database

Assays:
[1] = test system: Rat; assay: concentration in kidney after dosing; conditions: 3360 h; dosed: Perfluorodecanoic acid; 10 mg/kg; oral; Female; Harlan Sprague Dawley
[2] = test system: Rat; assay: concentration in plasma after dosing; conditions: 5 min; dosed: Di-n-butyl phthalate; 50 mg/kg; oral; Male; Sprague-Dawley
[3] = test system: Rat; assay: concentration in plasma after dosing; conditions: 2 min; dosed: dichloroacetic acid; 10 mg/kg; iv; Male; F344
[4] = test system: Rat; assay: concentration in plasma after dosing; conditions: dosed: dichloroacetic acid, 40 mg/kg, oral, Female, Harlan Sprague Dawley
[5] = test system: Rat; assay: concentration in plasma after dosing; conditions: 2 h; dosed: Wyeth-14643; 1.0 mg/kg; oral; Male; Sprague-Dawley
[6] = test system: Rat; assay: concentration in plasma after dosing; conditions: dosed: Wyeth-14643, 2.0 mg/kg, iv, Male, Sprague-Dawley
[7] = test system: Rat; assay: concentration in plasma after dosing; conditions: dosed: Wyeth-14643, 5.0 mg/kg, oral, Male, Sprague-Dawley
[8] = test system: human; assay: concentration in blood after dosing; negative times count back from the end of exposure; conditions: dosed: trichloroethylene, inhalation
Summary of the method: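 Points were largely digitised from plot screenshots with WebPlotDigitizer or otherwise copied from tables, and they remain in the units each source reported. They come from published in vivo toxicokinetic studies and two structured collections. Sampling and analytical methods follow each source and were often not reported.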

[9] = test system: Rat; assay: concentration in plasma after dosing; conditions: 1 h; dosed: Bis 2-Chloroethoxy Methane; 40 mg/kg; iv; Male; Harlan Sprague Dawley
[10] = test system: Rat; assay: concentration in thymus after dosing; conditions: 4 h; dosed: Bis 2-Chloroethoxy Methane; 20 mg/kg; iv; Male; F344
[11] = test system: Rat; assay: concentration in thymus after dosing; conditions: 3 h; dosed: Bis 2-Chloroethoxy Methane; 20 mg/kg; iv; Male; F344
[12] = test system: Rat; assay: concentration in thymus after dosing; conditions: 40 min; dosed: Bis 2-Chloroethoxy Methane; 20 mg/kg; iv; Female; F344
[13] = test system: Rat; assay: concentration in thymus after dosing; conditions: 20 min; dosed: Bis 2-Chloroethoxy Methane; 20 mg/kg; iv; Male; F344
[14] = test system: Rat; assay: concentration in plasma after dosing; conditions: 10 min; dosed: Bis 2-Chloroethoxy Methane; 20 mg/kg; iv; Female; F344
[15] = test system: Rat; assay: concentration in heart after dosing; conditions: 6 h; dosed: Bis 2-Chloroethoxy Methane; 20 mg/kg; iv; Female; F344
[16] = test system: Rat; assay: concentration in brain after dosing; conditions: 0.5 h; dosed: Fluorotelomer alcohol 8+2; 80 mg/kg; oral; Female; Harlan Sprague Dawley
[17] = test system: Rat; assay: concentration in kidney after dosing; conditions: 0.5 h; dosed: Fluorotelomer alcohol 8+2; 24 mg/kg; oral; Male; Harlan Sprague Dawley
[18] = test system: Rat; assay: concentration in thymus after dosing; conditions: 5.333 h; dosed: Thiodiglycolic Acid; 20 mg/kg; iv; Male; Harlan Sprague Dawley
[19] = test system: Rat; assay: concentration in liver after dosing; conditions: 20 min; dosed: Thiodiglycolic Acid; 20 mg/kg; iv; Female; Harlan Sprague Dawley
[20] = test system: Rat; assay: concentration in plasma after dosing; conditions: 3 h; dosed: Thiodiglycolic Acid; 20 mg/kg; iv; Male; Harlan Sprague Dawley
[21] = test system: Rat; assay: concentration in thymus after dosing; conditions: 2 h; dosed: Thiodiglycolic Acid; 20 mg/kg; iv; Male; Harlan Sprague Dawley
[22] = test system: Rat; assay: concentration in thymus after dosing; conditions: 4 h; dosed: Thiodiglycolic Acid; 20 mg/kg; iv; Female; Harlan Sprague Dawley
[23] = test system: Rat; assay: concentration in plasma after dosing; conditions: 3 h; dosed: Primidone; 80 mg/kg; oral; Male; F344

O=C(O)C(F)(F)C(F)(F)C(F)(F)C(F)(F)C(F)(F)C(F)(F)C(F)(F)C(F)(F)C(F)(F)F [Perfluorodecanoic acid]
Conditions | concentration in kidney [ng/g]
[1] | 2910

CCCCOC(=O)c1ccccc1C(=O)O [Mono-n-butyl phthalate]
Conditions | concentration in plasma [µg/mL]
[2] | 2.4

O=C(O)C(Cl)Cl [dichloroacetic acid]
Conditions | concentration in plasma [µg/mL]
[3] | 30.4

[4]
Conditions | concentration in plasma [µg/mL]
1.25 h | 4.62
5 min | 5.14

Cc1cccc(Nc2cc(Cl)nc(SCC(=O)O)n2)c1C
Conditions | concentration in plasma [µg/mL]
[5] | 0.266

concentration in plasma [µg/mL]
Conditions | 0.5 h | 3 h | 10 h
[6] | 5.2 | 0.338 | –
[7] | 1.97 | – | 0.15

O=C(O)C(Cl)(Cl)Cl [trichloroacetic acid]
concentration in blood [mg/kg], [8], duration: 2 hr - 20 min
Conditions | 0 h | 0.5 h | 1 h | 1.5 h | 2 h | 21 h
1348 mg | 3 | 3.5 | 3.7 | 4.1 | 4.5 | 13.3
1681 mg | 2.8 | 3.6 | 3.9 | 4.5 | 5.2 | 13.6
3907 mg | 3 | 3.9 | 4.5 | 5.3 | 5.4 | 17.8

[8]
Conditions | concentration in blood
-1.833 h, 1348 mg, duration: 2 hr - 20 min, during exposure | 0.6 mg/kg
-1.833 h, 1681 mg, duration: 2 hr - 20 min, during exposure | 0.4 mg/kg
-1.833 h, 3907 mg, duration: 2 hr - 20 min, during exposure | 0.7 mg/kg
-1 h, 1348 mg, duration: 2 hr - 20 min, during exposure | 1.4 mg/kg
-1 h, 1681 mg, duration: 2 hr - 20 min, during exposure | 1.1 mg/kg
-1 h, 3907 mg, duration: 2 hr - 20 min, during exposure | 1.6 mg/kg
-0.5 h, 1348 mg, duration: 2 hr - 20 min, during exposure | 2.3 mg/kg
-0.5 h, 1681 mg, duration: 2 hr - 20 min, during exposure | 1.7 mg/kg
-0.5 h, 3907 mg, duration: 2 hr - 20 min, during exposure | 2.3 mg/kg
0.1859 h, 100 ppm, duration: 4 hr, person | 3.83 µg/mL
0.2626 h, 100 ppm, duration: 4 hr, person | 3.95 µg/mL
0.4953 h, 100 ppm, duration: 4 hr, person | 4.15 µg/mL
0.7295 h, 100 ppm, duration: 4 hr, person | 3.52 µg/mL
1.042 h, 100 ppm, duration: 4 hr, person | 4.39 µg/mL
2.008 h, 100 ppm, duration: 4 hr, person | 4.23 µg/mL
2.056 h, 100 ppm, duration: 4 hr, person | 4.95 µg/mL
4.002 h, 100 ppm, duration: 4 hr, person | 5.13 µg/mL
4.087 h, 100 ppm, duration: 4 hr, person | 5.83 µg/mL
5.968 h, 100 ppm, duration: 4 hr, person | 6.28 µg/mL
6.071 h, 100 ppm, duration: 4 hr, person | 5.77 µg/mL
8.056 h, 100 ppm, duration: 4 hr, person | 6.1 µg/mL
8.086 h, 100 ppm, duration: 4 hr, person | 6.68 µg/mL
10.05 h, 100 ppm, duration: 4 hr, person | 6.68 µg/mL
10.13 h, 100 ppm, duration: 4 hr, person | 7.05 µg/mL
12.03 h, 100 ppm, duration: 4 hr, person | 7.2 µg/mL
12.16 h, 100 ppm, duration: 4 hr, person | 7.48 µg/mL
14.01 h, 100 ppm, duration: 4 hr, person | 7.11 µg/mL
14.05 h, 100 ppm, duration: 4 hr, person | 7.82 µg/mL
16 h, 100 ppm, duration: 4 hr, person | 7.96 µg/mL
16.01 h, 100 ppm, duration: 4 hr, person | 7.74 µg/mL
17.81 h, 100 ppm, duration: 4 hr, person | 8.69 µg/mL
17.98 h, 100 ppm, duration: 4 hr, person | 7.93 µg/mL
41.89 h, 100 ppm, duration: 4 hr, person | 8.48 µg/mL
44.06 h, 100 ppm, duration: 4 hr, person | 9.62 µg/mL
65.95 h, 100 ppm, duration: 4 hr, person | 6.78 µg/mL
67.63 h, 100 ppm, duration: 4 hr, person | 7.42 µg/mL
89.84 h, 100 ppm, duration: 4 hr, person | 6.47 µg/mL
91.02 h, 100 ppm, duration: 4 hr, person | 5.31 µg/mL
324 s, 100 ppm, duration: 4 hr, person | 3.16 µg/mL

[8], 100 ppm, duration: 4 hr, person, during exposure
Conditions | concentration in blood [µg/mL]
-3.454 h | 0.294
-3.442 h | 0.21
-3.04 h | 0.62
-2.832 h | 0.741
-1.998 h | 1.36
-1.982 h | 1.68
-1.033 h | 2.27
-0.8992 h | 2.83

ClCCOCOCCCl [Bis 2-Chloroethoxy Methane]
Conditions | concentration in heart [ng/g] | concentration in plasma [ng/mL] | concentration in thymus [ng/g]
[9] | – | 3100 | –
[10] | – | – | 149
[11] | – | – | 394
[12] | – | – | 6590
[13] | – | – | 26300
[14] | – | 9960 | –
[15] | 28.6 | – | –

OCCC(F)(F)C(F)(F)C(F)(F)C(F)(F)C(F)(F)C(F)(F)C(F)(F)C(F)(F)F [Fluorotelomer alcohol 8+2]
Conditions | concentration in brain [ng/g] | concentration in kidney [ng/g]
[16] | 2670 | –
[17] | – | 1800

O=C(O)CSCC(=O)O [Thiodiglycolic Acid]
Conditions | concentration in liver [ng/g] | concentration in plasma [ng/mL] | concentration in thymus [ng/g]
[18] | – | – | 471
[19] | 47100 | – | –
[20] | – | 696 | –
[21] | – | – | 2120
[22] | – | – | 637

CCC1(c2ccccc2)C(=O)NC(=O)NC1=O [Phenobarbital]
Conditions | concentration in plasma [µg/mL]
[23] | 5.24
